Tests used:
[1] = target: T1, Alpha-1D adrenergic receptor (Rattus norvegicus) (UniProt P23944); experiment: Inhibition of phenylephrine-stimulated Wistar rat aorta contraction at 10 uM; format: functional, tissue-based; parameters: scale not given: the % may be the effect or the level left
T1 sequence (whole entry): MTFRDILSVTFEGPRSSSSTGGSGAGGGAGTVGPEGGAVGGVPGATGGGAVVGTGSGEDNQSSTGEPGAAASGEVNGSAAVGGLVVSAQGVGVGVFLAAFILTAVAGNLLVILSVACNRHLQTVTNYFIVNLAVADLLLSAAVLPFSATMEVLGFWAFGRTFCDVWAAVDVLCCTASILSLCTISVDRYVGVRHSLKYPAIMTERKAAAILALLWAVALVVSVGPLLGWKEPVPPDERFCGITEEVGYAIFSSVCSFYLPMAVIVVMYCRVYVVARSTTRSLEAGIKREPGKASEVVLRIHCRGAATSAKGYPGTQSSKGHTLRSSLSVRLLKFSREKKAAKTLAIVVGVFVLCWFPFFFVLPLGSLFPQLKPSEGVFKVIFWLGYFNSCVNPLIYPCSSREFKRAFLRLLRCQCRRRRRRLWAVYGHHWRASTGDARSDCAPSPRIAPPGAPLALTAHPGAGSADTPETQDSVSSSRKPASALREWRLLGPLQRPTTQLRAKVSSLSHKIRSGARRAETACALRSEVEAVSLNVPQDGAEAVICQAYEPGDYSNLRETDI
Outline: (§1)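 Isolated rat aorta rings equilibrated 1 h at 2 g resting tension in Krebs solution, changed periodically. Contracted with 10^-5 M phenylephrine; at steady maximal contraction compounds added progressively over 30 min up to 10^-5 M or 10^-4 M. Responses read after 30 min as % relaxation of PE contraction; EC50 calculated when relaxation exceeded 60%.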

[2] = target: T2, Alpha-1D adrenergic receptor (Rattus norvegicus, UniProt P23944); experiment: Vasorelaxation of phenylephrine-stimulated Wistar rat aorta contraction; format: functional, tissue-based; outline: as §1
T2 sequence (P23944 whole entry): T1 sequence (whole entry)

[3] = target: T3, Alpha-1A adrenergic receptor (Rattus norvegicus) (UniProt P43140); experiment: Affinity to Adrenergic alpha-1A receptor in Wistar rat vas deferens; format: tissue-based
T3 sequence (whole entry): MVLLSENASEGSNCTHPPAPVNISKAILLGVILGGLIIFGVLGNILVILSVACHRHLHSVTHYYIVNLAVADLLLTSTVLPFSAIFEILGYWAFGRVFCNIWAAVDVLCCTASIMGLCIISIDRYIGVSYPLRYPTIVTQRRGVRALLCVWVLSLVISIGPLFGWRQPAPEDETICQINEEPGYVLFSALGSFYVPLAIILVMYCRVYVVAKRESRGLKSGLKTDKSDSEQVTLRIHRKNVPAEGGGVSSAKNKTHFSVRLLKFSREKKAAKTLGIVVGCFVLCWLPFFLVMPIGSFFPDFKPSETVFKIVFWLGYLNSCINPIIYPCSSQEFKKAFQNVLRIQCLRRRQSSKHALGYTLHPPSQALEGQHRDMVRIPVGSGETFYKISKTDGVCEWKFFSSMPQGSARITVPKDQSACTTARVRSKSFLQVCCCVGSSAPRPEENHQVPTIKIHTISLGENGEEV
Outline: (§2)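 Wistar rat vas deferens cleaned of connective tissue, held in Krebs–Henseleit at 37 °C, 95% O2–5% CO2, 1 g resting tension. Control noradrenaline concentration–response curve obtained, tissue then equilibrated with a fixed compound concentration for at least 30 min before a second NA curve. Time-matched controls; responses as % of control maximum; means ± SE.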

[4] = target: T4, Alpha-1A adrenergic receptor (Rattus norvegicus, UniProt P43140); experiment: Vasorelaxation of noradrenaline-stimulated Wistar rat vas deferens contraction; format: functional, tissue-based; outline: as §2
T4 sequence (P43140 whole entry): T3 sequence (whole entry)

[5] = target: T3, Alpha-1A adrenergic receptor (Rattus norvegicus); experiment: Inhibition of noradrenaline-stimulated Wistar rat vas deferens contraction at 1 uM; format: functional; outline: as §2
[6] = target: T3, Alpha-1A adrenergic receptor (Rattus norvegicus); experiment: Inhibition of noradrenaline-stimulated Wistar rat vas deferens contraction at 10 uM; format: functional; outline: as §2
[7] = target: T1, Alpha-1D adrenergic receptor (Rattus norvegicus); experiment: Inhibition of phenylephrine-stimulated Wistar rat aorta contraction at 100 uM; format: functional, tissue-based; parameters: scale not given: the % may be the effect or the level left; outline: as §1
[8] = target: T1, Alpha-1D adrenergic receptor (Rattus norvegicus); experiment: Affinity to Adrenergic Alpha-1D receptor in Wistar rat aorta; format: tissue-based
Outline: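 Rat aorta rings stabilised, then cumulative vasoconstrictor additions until plateau; contraction as % of control response. Protocol repeated after 30 min compound incubation.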

[9] = target: T5, Alpha-1B adrenergic receptor (Rattus norvegicus) (UniProt P15823); experiment: Affinity to Adrenergic alpha-1B receptor in Wistar rat spleen; format: tissue-based
T5 sequence (whole entry): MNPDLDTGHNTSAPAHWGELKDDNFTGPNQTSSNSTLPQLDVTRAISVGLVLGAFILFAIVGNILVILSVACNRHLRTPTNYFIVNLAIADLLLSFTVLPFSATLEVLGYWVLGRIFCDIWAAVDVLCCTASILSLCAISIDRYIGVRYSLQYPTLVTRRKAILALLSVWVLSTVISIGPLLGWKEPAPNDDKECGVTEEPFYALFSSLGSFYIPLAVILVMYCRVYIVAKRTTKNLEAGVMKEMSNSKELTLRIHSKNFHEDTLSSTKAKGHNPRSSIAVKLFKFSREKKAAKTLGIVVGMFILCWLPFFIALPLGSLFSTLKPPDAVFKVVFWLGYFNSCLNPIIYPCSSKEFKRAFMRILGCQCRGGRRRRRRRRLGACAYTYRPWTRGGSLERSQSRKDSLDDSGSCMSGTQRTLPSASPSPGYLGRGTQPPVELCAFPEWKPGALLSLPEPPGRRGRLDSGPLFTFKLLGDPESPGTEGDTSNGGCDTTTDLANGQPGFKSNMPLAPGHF
Outline: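 Longitudinal rat spleen strips at 1 g tension in Krebs, 37 °C. After stabilisation, single 10^-4 M phenylephrine dose, washout, then PE dose–response curves on two separate strips, control and after 30 min incubation with compound. Values as % of the first PE response.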

Activity [1] [%]	EC50 [2] [µM]	Compound	also measured
39.8	14	Cn1nc(Cc2cccc3ccccc23)c2ccccc2c1=O	
	> 100	CSc1ccc(Cc2nn(-c3ccccc3)c(=O)c3ccccc23)cc1	
	> 100	CSc1ccc(Cc2nn(-c3ccc([N+](=O)[O-])cc3)c(=O)c3ccccc23)cc1	
79.2	4.4	Oc1nnc(Cc2cccc3ccccc23)c2ccccc12	
67.7	2.2	COc1ccc(Cc2nn(C)c(=O)c3ccccc23)cc1OC	
	5.4	CCCCn1nc(Cc2ccc(OC)c(OC)c2)c2ccccc2c1=O	
83.8	3.7	COc1ccc(Cc2nnc(O)c3ccccc23)cc1OC	
55.7	≤ 10	Cn1nc(Cc2ccccc2)c2ccccc2c1=O	pD'2 [3]: 5.8; EC50 [4]: 1.5 µM; inhibition [5]: 36.6%; inhibition [6]: 98.8%
	29	O=c1c2ccccc2c(Cc2ccc(Cl)cc2)nn1-c1ccc([N+](=O)[O-])cc1	
	> 100	COc1cc(Cc2nnc(O)c3ccccc23)cc(OC)c1OC	Activity [7]: 34.3%
	> 100	COc1ccc(Cc2nn(-c3ccc(Br)cc3)c(=O)c3ccccc23)cc1OC	
	1.3	CCn1nc(Cc2ccc(Cl)cc2)c2ccccc2c1=O	
53	≤ 10	O=c1[nH]nc(Cc2ccccc2)c2ccccc12	
		COc1ccc(CCc2cc(O)cc(OC)c2C(=O)O)cc1	Activity [7]: 34%
	2.6	C=CCn1nc(Cc2ccc(Cl)cc2)c2ccccc2c1=O	pD'2 [3]: 5.4; EC50 [4]: 4.4 µM; inhibition [5]: 16.9%; inhibition [6]: 70.4%
	> 100	CCn1nc(Cc2ccc(SC)cc2)c2ccccc2c1=O	
	5.5	CSc1ccc(Cc2n[nH]c(=O)c3ccccc23)cc1	
47		OC1(Cc2ccc3c(c2)OCO3)c2ccccc2C2=NCCN21 (stereo unspecified)	
89.9		Oc1nnc(Cc2ccc(Cl)cc2)c2ccccc12	pD'2 [3]: 5.4; inhibition [5]: 16.3%; inhibition [6]: 76.3%
	10	COc1ccc(Cc2nn(C(C)(C)C)c(=O)c3ccccc23)cc1OC	
	5.3	CCn1nc(Cc2ccc(OC)c(OC)c2)c2ccccc2c1=O	
86.7	2.9	Oc1nnc(Cc2ccc3c(c2)OCO3)c2ccccc12	pD'2 [3]: 5.5; EC50 [4]: 3 µM; inhibition [5]: 24.3%; inhibition [6]: 78.8%
44.6	> 10	Cn1nc(Cc2ccc3ccccc3c2)c2ccccc2c1=O	
	> 100	CCCCn1nc(Cc2ccc(SC)cc2)c2ccccc2c1=O	
80.7	1.2	Cn1nc(Cc2ccc(Cl)cc2Cl)c2ccccc2c1=O	
	9.8	C=CCn1nc(Cc2ccc(OC)c(OC)c2)c2ccccc2c1=O	

Activity [1] [%]	EC50 [2] [µM]	Compound	also measured
87.2	0.93	CSc1ccc(Cc2nn(C)c(=O)c3ccccc23)cc1	
	> 30	O=c1c2ccccc2c(Cc2ccc(Cl)cc2)nn1-c1ccc(Br)cc1	
30		COc1ccc(CC(=O)c2ccccc2C(=O)N2CCCCC2)cc1OC	
		COc1ccc(CCc2cc(O)cc(OC)c2C(=O)N2CCCCC2)cc1	Activity [7]: 51%
	0.79	O=c1[nH]nc(Cc2ccc(Cl)cc2)c2ccccc12	EC50 [4]: 3.9 µM
	> 100	CC(C)(C)n1nc(Cc2ccc(Cl)cc2)c2ccccc2c1=O	
66		CSc1ccc(Cc2nnc(O)c3ccccc23)cc1	
60.3	4.9	Cn1nc(Cc2ccc(Cl)c(Cl)c2)c2ccccc2c1=O	
	> 100	COc1ccc(Cc2nn(-c3ccc([N+](=O)[O-])cc3)c(=O)c3ccccc23)cc1OC	
	> 10	COc1ccc(Cc2nnc(O)c3ccccc23)cc1	Activity [7]: 39.3%
	> 100	CSc1ccc(Cc2nn(C(C)(C)C)c(=O)c3ccccc23)cc1	
84	1.4	Cn1nc(Cc2ccccc2Cl)c2ccccc2c1=O	
	> 100	O=c1c2ccccc2c(Cc2ccc(Cl)cc2)nn1-c1ccccc1	
70		COc1ccc(C(=O)C(=O)c2ccccc2C(=O)N2CCCCC2)cc1OC	
	> 100	COc1ccc(Cc2nn(-c3ccccc3)c(=O)c3ccccc23)cc1OC	
	> 100	CSc1ccc(Cc2nn(-c3ccc(Br)cc3)c(=O)c3ccccc23)cc1	
43.9	> 10	Oc1nnc(Cc2ccc3ccccc3c2)c2ccccc12	
90.2	0.93	Cn1nc(Cc2ccc3c(c2)OCO3)c2ccccc2c1=O	
76.3	1.9	Oc1nnc(Cc2ccccc2Cl)c2ccccc12	
16.7	> 10	COc1cc(Cc2nn(C)c(=O)c3ccccc23)cc(OC)c1OC	
	> 100	CCCCn1nc(Cc2ccc(Cl)cc2)c2ccccc2c1=O	
99.3	0.43	Cn1nc(Cc2ccc(Cl)cc2)c2ccccc2c1=O	pD'2 [8]: 5.4; pD'2 [3]: 6.1; pD'2 [9]: 5.55; EC50 [4]: 0.81 µM; inhibition [5]: 61.5%; inhibition [6]: 95.4%
61.3	< 10	Oc1nnc(Cc2ccc(Cl)cc2Cl)c2ccccc12	
53.8	≤ 10	Oc1nnc(Cc2ccc(Cl)c(Cl)c2)c2ccccc12	
	> 100	C=CCn1nc(Cc2ccc(SC)cc2)c2ccccc2c1=O	
	< 100	COc1ccc(Cc2nn(C)c(=O)c3ccccc23)cc1	Activity [7]: 61.6%

From ChEMBL document CHEMBL1147016, “Vasorelaxant activity of phthalazinones and related compounds” (Bioorg Med Chem Lett, 2006)
